Source: ChEMBL document CHEMBL4382206, “Inhibition of adherence of the yeast Candida albicans to buccal epithelial cells by synthetic aromatic glycoconjugates” (Eur J Med Chem, 2018)
The source made the active and inactive calls. The calls are words filed in the database; no cut-off is given here.

What was measured:
Candida albicans [1] = experiment: Antimicrobial activity against Candida albicans assessed as inhibition of fungal adherence to BEC by measuring change in adhesion at 10 mg/ml treated with fungus for 90 mins followed by compound washout and cell line addition by crystal violet staining based microscopic analysis relative to control; type: functional; set-up: scale not given: the % may be the effect or the level left
Outline: (§1)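 Stationary-phase C. albicans, grown overnight in YEPD at 30°C and 200 rpm, was washed and suspended in PBS at 1 x 10^8/mL. Yeast was preincubated 90 min with compound, washed twice, and mixed 50:1 with donor buccal cells (5 x 10^5/ml) at 30°C, 200 rpm, for 90 min. Samples were filtered through 30 µm pores, stained with crystal violet, and yeast counted on 200 BECs; n=3, mean ± SEM.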

Candida albicans [2] = experiment: Growth inhibition of Candida albicans at 0.02 to 10 mg/ml; type: organism-based
Candida albicans [3] = experiment: Antimicrobial activity against Candida albicans assessed as inhibition of fungal adherence to BEC at 0.1 mg/ml treated with fungus for 90 mins followed by compound washout and cell line addition by crystal violet staining based microscopic analysis; type: functional, organism-based; outline: as §1
Candida albicans [4] = experiment: Antimicrobial activity against Candida albicans assessed as inhibition of fungal adherence to BEC by measuring adhesion at 0.1 mg/ml after 90 mins by crystal violet staining based microscopic analysis relative to control; type: functional; details: 1.5 h
Outline: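 Competition format: yeast (1 x 10^8/mL PBS) and exfoliated human buccal cells (50:1 ratio) were co-incubated with compound for 90 min at 30°C, 200 rpm. BECs were trapped on a 30 µm polycarbonate membrane, washed twice with PBS, heat-fixed and crystal violet-stained. Adherent yeast were counted microscopically on 200 random BECs; three independent occasions, mean ± SEM.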

Candida albicans [5] = experiment: Antimicrobial activity against Candida albicans assessed as inhibition of fungal adherence to BEC at 0.1 mg/ml incubated with fungal/BEC mixture for 90 mins by crystal violet staining based microscopic analysis relative to untreated control; type: functional; details: 1.5 h
Candida albicans [6] = experiment: Antimicrobial activity against Candida albicans assessed as inhibition of fungal adherence to BEC at 0.1 mg/ml incubated with fungal/BEC mixture for 90 mins by crystal violet staining based microscopic analysis relative to PBS treated control; type: functional; details: 1.5 h
[7] = Drug uptake in Candida albicans cell membrane by confocal microscopic analysis; type: ADME, cell-based
Outline: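 For confocal imaging, C. albicans cells were co-incubated with the fluorescein-labelled galactoside, with untreated cells and FITC-treated cells as controls. Excitation was at 488 nm and emission was collected at 500–600 nm.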

Compound | Activity (Candida albicans [1]) [%] | growth inhibition (GI) (Candida albicans [2]) | further results
CCC(=O)Nc1cc(C(=O)N[C@@H]2O[C@H](CO)[C@H](O)[C@H](O)[C@H]2O)cc(C(=O)N[C@@H]2O[C@H](CO)[C@H](O)[C@H](O)[C@H]2O)c1 | -26 |  | 
CCC(=O)Nc1cccc(C(=O)NCc2cn([C@@H]3O[C@H](CO)[C@H](O)[C@H](O)[C@H]3O)nn2)c1 | -14.5 |  | 
CC[C@H](C)C[C@H](C)CCCCCCCCC(=O)N[C@H]1C[C@@H](O)[C@@H](NCCN)NC(=O)[C@@H]2[C@@H](O)CCN2C(=O)[C@H]([C@H](O)CCN)NC(=O)[C@H]([C@H](O)[C@@H](O)c2ccc(O)cc2)NC(=O)[C@@H]2C[C@@H](O)CN2C(=O)[C@H]([C@@H](C)O)NC1=O [CASPOFUNGIN] |  | Non-Toxic | 
CCC(=O)Nc1cc(C(=O)NCc2cn([C@H]3O[C@H](CO)[C@@H](O)[C@H](O)[C@@H]3O)nn2)cc(C(=O)NCc2cn([C@H]3O[C@H](CO)[C@@H](O)[C@H](O)[C@@H]3O)nn2)c1 | 3 |  | 
CCC(=O)Nc1cccc(C(=O)NCc2cn(CCO[C@@H]3O[C@H](CO)[C@H](O)[C@H](O)[C@H]3O)nn2)c1 | -7.5 |  | 
CCC(=O)Nc1cc(C(=O)NCc2cn([C@@H]3O[C@H](CO)[C@H](O)[C@H](O)[C@H]3O)nn2)cc(C(=O)NCc2cn([C@@H]3O[C@H](CO)[C@@H](O)[C@H](O)[C@@H]3O)nn2)c1 | -24 |  | 
C[C@@H]1O[C@H](n2cc(CNC(=O)c3cc(C(=O)NCc4cn([C@H]5O[C@@H](C)[C@@H](O)[C@@H](O)[C@@H]5O)nn4)cc(C(=O)NCc4cn([C@H]5O[C@@H](C)[C@@H](O)[C@@H](O)[C@@H]5O)nn4)c3)nn2)[C@@H](O)[C@H](O)[C@@H]1O | -30 | Non-Toxic | 
CCC(=O)Nc1cc(C(=O)NCc2cn([C@@H]3O[C@H](CO)[C@H](O)[C@H](O)[C@H]3O)nn2)cc(C(=O)NCc2cn([C@@H]3O[C@H](CO)[C@H](O)[C@H](O)[C@H]3O)nn2)c1 | -80 | Non-Toxic | inhibition (Candida albicans [3]): Active; inhibition at 100 µg/mL (Candida albicans [4]): 65%; inhibition at 100 µg/mL (Candida albicans [5]): 56%; inhibition at 100 µg/mL (Candida albicans [6]): 31%
CCC(=O)Nc1cc(C(=O)NCc2cn([C@H]3O[C@@H](C)[C@@H](O)[C@@H](O)[C@@H]3O)nn2)cc(C(=O)NCc2cn([C@H]3O[C@@H](C)[C@@H](O)[C@@H](O)[C@@H]3O)nn2)c1 | -8 | Non-Toxic | 
O=C(NCc1cn([C@@H]2O[C@H](CO)[C@H](O)[C@H](O)[C@H]2O)nn1)c1cc(C(=O)NCc2cn([C@@H]3O[C@H](CO)[C@H](O)[C@H](O)[C@H]3O)nn2)cc(C(=O)NCc2cn([C@@H]3O[C@H](CO)[C@H](O)[C@H](O)[C@H]3O)nn2)c1 | -45 | Non-Toxic | 
CCC(=O)Nc1cc(C(=O)NCc2cn(CCO[C@@H]3O[C@H](CO)[C@H](O)[C@H](O)[C@H]3O)nn2)cc(C(=O)NCc2cn(CCO[C@@H]3O[C@H](CO)[C@H](O)[C@H](O)[C@H]3O)nn2)c1 | -35 | Non-Toxic | 
CCC(=O)Nc1cc(C(=O)NCc2cn([C@H]3O[C@H](CO)[C@@H](O)[C@H](O)[C@H]3NC(C)=O)nn2)cc(C(=O)NCc2cn([C@H]3O[C@H](CO)[C@@H](O)[C@H](O)[C@H]3NC(C)=O)nn2)c1 | -45 |  | 
O=C(NCc1cn(CCO[C@@H]2O[C@H](CO)[C@H](O)[C@H](O)[C@H]2O)nn1)c1cc(C(=O)NCc2cn(CCO[C@@H]3O[C@H](CO)[C@H](O)[C@H](O)[C@H]3O)nn2)cc(C(=O)NCc2cn(CCO[C@@H]3O[C@H](CO)[C@H](O)[C@H](O)[C@H]3O)nn2)c1 | -42 | Non-Toxic | 
O=C(NCc1cn([C@@H]2O[C@H](CO)[C@H](O)[C@H](O)[C@H]2O)nn1)c1cc(NC(=S)Nc2ccc3c(c2)C(=O)OC32c3ccc(O)cc3Oc3cc(O)ccc32)cc(C(=O)NCc2cn([C@@H]3O[C@H](CO)[C@H](O)[C@H](O)[C@H]3O)nn2)c1 |  |  | Drug uptake [7]: Active
CCC(=O)Nc1cccc(C(=O)NCc2cn([C@H]3O[C@@H](C)[C@@H](O)[C@@H](O)[C@@H]3O)nn2)c1 | -2 |  | 
CCC(=O)Nc1cc(C(=O)NCc2cn([C@@H]3O[C@H](CO)[C@H](O[C@@H]4O[C@H](CO)[C@H](O)[C@H](O)[C@H]4O)[C@H](O)[C@H]3O)nn2)cc(C(=O)NCc2cn([C@@H]3O[C@H](CO)[C@H](O[C@@H]4O[C@H](CO)[C@H](O)[C@H](O)[C@H]4O)[C@H](O)[C@H]3O)nn2)c1 | 6.5 |  | 
